# ChEMBL document CHEMBL1828577, “Design and synthesis of some new thiophene, thienopyrimidine and thienothiadiazine derivatives of antipyrine as potential antimicrobial agents” (2011)
# The source made the active and inactive calls. No cut-off for these calls is given here.
# How the values were obtained:
# Assay type in all cases: functional
# [1] = system: Syncephalastrum racemosum; assay: Antifungal activity against Syncephalastrum racemosum RCMB 052003 at 10 mg/ml after 3 to 4 days by agar well diffusion method; details: for zone of inhibition at 10000 µg/mL: read-out: DIZ
# Method in brief: (§1)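 Agar well diffusion on Sabouraud dextrose agar (glucose–peptone–agar 40:10:15). Culture grown in Sabouraud broth for 3-4 days to 10^5 CFU mL⁻¹; 0.1 mL spread per plate. Wells sealed at the bottom with 0.8% soft agar, then loaded with 100 µl sample at 10 mg mL⁻¹ in DMSO; DMSO control. Incubated at 30 °C for 3–4 days. Zone caliper-read three times; triplicate tests; mean ± SD.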
# [2] = system: Aspergillus fumigatus; assay: Antifungal activity against Aspergillus fumigatus RCMB 002003 at 10 mg/ml after 3 to 4 days by agar well diffusion method; details: for zone of inhibition at 10000 µg/mL: read-out: DIZ; method in brief: as §1
# [3] = system: Geotrichum candidum; assay: Antifungal activity against Geotrichum candidum RCMB 052006 at 10 mg/ml after 3 to 4 days by agar well diffusion method; details: for zone of inhibition at 10000 µg/mL: read-out: DIZ; method in brief: as §1
# [4] = system: Candida albicans; assay: Antifungal activity against Candida albicans RCMB 052002 at 10 mg/ml after 3 to 4 days by agar well diffusion method; details: for zone of inhibition at 10000 µg/mL: read-out: DIZ; method in brief: as §1
# [5] = system: Staphylococcus aureus; assay: Antibacterial activity against Staphylococcus aureus RCMB 000106 at 10 mg/ml after 24 hrs by agar well diffusion method; details: for zone of inhibition at 10000 µg/mL: RCMB 000106, 24 h, read-out: DIZ
# Method in brief: (§2)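 Agar well diffusion on nutrient agar (tryptone 1%, yeast extract 0.5%, NaCl 0.5%, agar 1%, pH 7.0). Plates spread with centrifuged pellets from a 24 h culture (about 10^4-10^6 CFU/ml). 100 µl of sample at 10 mg/mL in DMSO per 6 mm well, DMSO control. Incubated at 37 °C for 24 h. Inhibition zone diameter (mm) caliper-read three times; test run three times; mean ± SD.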
# [6] = system: Bacillus subtilis; assay: Antibacterial activity against Bacillus subtilis RCMB 000107 at 10 mg/ml after 24 hrs by agar well diffusion method; details: for zone of inhibition at 10000 µg/mL: RCMB 000107, 24 h, read-out: DIZ; method in brief: as §2
# [7] = system: Pseudomonas aeruginosa; assay: Antibacterial activity against Pseudomonas aeruginosa RCMB 000102 at 10 mg/ml after 24 hrs by agar well diffusion method; details: for zone of inhibition at 10000 µg/mL: RCMB 000102, 24 h, read-out: DIZ; method in brief: as §2
# [8] = system: Escherichia coli; assay: Antibacterial activity against Escherichia coli RCMB 000103 at 10 mg/ml after 24 hrs by agar well diffusion method; details: for zone of inhibition at 10000 µg/mL: RCMB 000103, 24 h, read-out: DIZ; method in brief: as §2
# [9] = system: Aspergillus fumigatus; assay: Antifungal activity against Aspergillus fumigatus RCMB 002003 after 3 to 4 days by two fold serial dilution method
# Method in brief: (§3)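 MIC by agar plate method. Two-fold serial dilutions in Sabouraud dextrose broth, autoclaved at 121 °C for 25 min; DMSO control. Loop of culture diluted to 10⁵–10⁶ CFU mL⁻¹. Incubated at 30 °C for 3–4 days, then colonies counted. MIC taken as the lowest concentration fully inhibiting growth relative to control, ignoring a single colony or faint haze.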
# [10] = system: Geotrichum candidum; assay: Antifungal activity against Geotrichum candidum RCMB 052006 after 3 to 4 days by two fold serial dilution method; method in brief: as §3
# [11] = system: Candida albicans; assay: Antifungal activity against Candida albicans RCMB 052002 after 3 to 4 days by two fold serial dilution method; method in brief: as §3
# [12] = system: Syncephalastrum racemosum; assay: Antifungal activity against Syncephalastrum racemosum RCMB 052003 after 3 to 4 days by two fold serial dilution method; method in brief: as §3
# [13] = system: Staphylococcus aureus; assay: Antibacterial activity against Staphylococcus aureus RCMB 000106 after 24 hrs by two fold serial dilution method; details: RCMB 000106, 24 h
# Method in brief: (§4)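 MIC by agar plate method. Two-fold serial dilutions in nutrient broth (beef extract 5 g, peptone 10 g per litre, pH 7.0), autoclaved at 121 °C for 25 min; DMSO control. Loop inoculum diluted to 10⁵–10⁶ CFU mL⁻¹. Incubated at 37 °C for 24 h, then colonies counted. MIC taken as the lowest concentration giving complete inhibition, ignoring a single colony or faint haze.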
# [14] = system: Bacillus subtilis; assay: Antibacterial activity against Bacillus subtilis RCMB 000107 after 24 hrs by two fold serial dilution method; details: RCMB 000107, 24 h; method in brief: as §4
# [15] = system: Pseudomonas aeruginosa; assay: Antibacterial activity against Pseudomonas aeruginosa RCMB 000102 after 24 hrs by two fold serial dilution method; details: RCMB 000102, 24 h; method in brief: as §4
# [16] = system: Escherichia coli; assay: Antibacterial activity against Escherichia coli RCMB 000103 after 24 hrs by two fold serial dilution method; details: RCMB 000103, 24 h; method in brief: as §4
# [17] = system: Syncephalastrum racemosum; assay: Antifungal activity against Syncephalastrum racemosum RCMB 052003 at 30 mg/ml after 3 to 4 days by agar well diffusion method; details: read-out: DIZ
Compound,zone of inhibition at 10000 µg/mL [1],zone of inhibition at 10000 µg/mL [2],zone of inhibition at 10000 µg/mL [3],zone of inhibition at 10000 µg/mL [4],zone of inhibition at 10000 µg/mL [5],zone of inhibition at 10000 µg/mL [6],zone of inhibition at 10000 µg/mL [8],diameter of the inhibition zone (DIZ) [1],diameter of the inhibition zone (DIZ) [7],diameter of the inhibition zone (DIZ) [8],also measured
CCOC(=O)c1c(Nc2c(C)n(C)n(-c3ccccc3)c2=O)csc1N,18.2 mm,22.1 mm,22 mm,16.4 mm,20.2 mm,25.3 mm,23.8 mm,,,,zone of inhibition at 10000 µg/mL [7]: 20.8 mm; MIC [9]: 19 µg/mL; MIC [10]: 39 µg/mL; MIC [11]: 78 µg/mL; MIC [12]: 39 µg/mL; MIC [13]: 39 µg/mL; MIC [14]: 19 µg/mL; MIC [15]: 39 µg/mL; MIC [16]: 19 µg/mL
CCOC(=O)C(=O)CC(=O)Nc1c(C)n(C)n(-c2ccccc2)c1=O,,11.1 mm,13.4 mm,10.6 mm,16.3 mm,16.2 mm,,inactive,inactive,inactive,
Cc1c(Nc2csc3ncnc(N)c23)c(=O)n(-c2ccccc2)n1C,13.4 mm,12.5 mm,12.8 mm,11 mm,13.9 mm,15.2 mm,10.4 mm,,inactive,,
Cc1c(NC(=O)/C=C/c2cccs2)c(=O)n(-c2ccccc2)n1C,,14.2 mm,,13.4 mm,11 mm,11.2 mm,,inactive,inactive,inactive,diameter of the inhibition zone (DIZ) [3]: inactive
Cc1c(Nc2csc(N)c2C(N)=O)c(=O)n(-c2ccccc2)n1C,,,,,,,,inactive,inactive,inactive,diameter of the inhibition zone (DIZ) [2]: inactive; diameter of the inhibition zone (DIZ) [3]: inactive; diameter of the inhibition zone (DIZ) [4]: inactive; diameter of the inhibition zone (DIZ) [5]: inactive; diameter of the inhibition zone (DIZ) [6]: inactive
Cc1c(Nc2csc3c2C(=O)N[S+]([O-])N3)c(=O)n(-c2ccccc2)n1C (stereo not given),10.6 mm,15.1 mm,14.4 mm,13.4 mm,18.3 mm,19.2 mm,,,inactive,inactive,
Cc1c(Nc2csc(NC(=O)CCl)c2C#N)c(=O)n(-c2ccccc2)n1C,11.2 mm,20.1 mm,18.3 mm,15.4 mm,19.4 mm,24.1 mm,16.2 mm,,,,zone of inhibition at 10000 µg/mL [7]: 18.9 mm; MIC [9]: 39 µg/mL; MIC [10]: 78 µg/mL; MIC [11]: 156 µg/mL; MIC [12]: 313 µg/mL; MIC [13]: 39 µg/mL; MIC [14]: 19 µg/mL; MIC [15]: 39 µg/mL; MIC [16]: 78 µg/mL
Cc1c(Nc2csc3ncn(N)c(=N)c23)c(=O)n(-c2ccccc2)n1C,,,,,,,,inactive,inactive,inactive,diameter of the inhibition zone (DIZ) [2]: inactive; diameter of the inhibition zone (DIZ) [3]: inactive; diameter of the inhibition zone (DIZ) [4]: inactive; diameter of the inhibition zone (DIZ) [5]: inactive; diameter of the inhibition zone (DIZ) [6]: inactive
CC(=O)Nc1c(C)n(C)n(-c2ccccc2)c1=O,,14.3 mm,13.4 mm,12.2 mm,15.9 mm,13.2 mm,11.4 mm,inactive,inactive,,
Clc1ccccc1C(c1ccccc1)(c1ccccc1)n1ccnc1 [CLOTRIMAZOLE],,,,,,,,,,,zone of inhibition at 30000 µg/mL [17]: 20 mm
Cc1c(Nc2csc(N)c2C#N)c(=O)n(-c2ccccc2)n1C,18.9 mm,24.3 mm,22.4 mm,17.2 mm,23.9 mm,27.2 mm,24.4 mm,,,,zone of inhibition at 10000 µg/mL [7]: 22.8 mm; MIC [9]: 19 µg/mL; MIC [10]: 19 µg/mL; MIC [11]: 39 µg/mL; MIC [12]: 39 µg/mL; MIC [13]: 19 µg/mL; MIC [14]: 9.5 µg/mL; MIC [15]: 39 µg/mL; MIC [16]: 19 µg/mL
CCC(C)n1ncn(-c2ccc(N3CCN(c4ccc(OCC5COC(Cn6cncn6)(c6ccc(Cl)cc6Cl)O5)cc4)CC3)cc2)c1=O (stereo not given) [ITRACONAZOLE],,,,,,,,,,,zone of inhibition at 30000 µg/mL [17]: 22 mm
Cc1c(NC(=O)CC(=O)C(=O)NN)c(=O)n(-c2ccccc2)n1C,13.4 mm,11.2 mm,13.4 mm,,17.2 mm,14.4 mm,,,inactive,inactive,diameter of the inhibition zone (DIZ) [4]: inactive
CCO/C=N\c1scc(Nc2c(C)n(C)n(-c3ccccc3)c2=O)c1C#N,8.5 mm,19.2 mm,17.4 mm,14.2 mm,18.4 mm,19.2 mm,13.8 mm,,,,zone of inhibition at 10000 µg/mL [7]: 16.2 mm; MIC [9]: 78 µg/mL; MIC [10]: 78 µg/mL; MIC [11]: 156 µg/mL; MIC [12]: 625 µg/mL; MIC [13]: 78 µg/mL; MIC [14]: 39 µg/mL; MIC [15]: 78 µg/mL; MIC [16]: 156 µg/mL
